Results reported in PubChem BioAssay.
Activity calls are given as the source filed them.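 The calls were made as follows, unless noted: active = inhibition of the reporter signal at or above 50%; inactive = inhibition below 50%.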

How the values were obtained:
[1] = inhibitors of TNFa-induced NFkB p65 translocation, primary screen, imaging, HUVEC, MLSMR starter and 10KST1 sets (AID 438;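 active = inhibition above 20% together with a positive visual image hit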;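 also: compound added about 3h40 before a 20 min TNFalpha stimulation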;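 as to inhibition: signal is the nuclear over cytoplasmic p65 intensity ratio per well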); settings: HUVEC TNFa-induced p65 nuclear translocation; cell count: measured here: nuclei count (cytotoxicity indicator), at 2.08 µM; inhibition: at 2 µM, stronger effect = higher value, 0% TNFa-plus-vehicle, 100% no-TNFa wells
[2] = inhibitors of mutant huntingtin aggregation, primary screen, imaging, exon1htt(103Q)mCFP cells, high-content imaging (AID 483;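 active = visual image review flags a hit and inhibition of aggregation exceeds 20%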;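 also: compound exposure lasted 3 days before fixation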;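 as to nuclei count: percent of the per-plate median nuclei count of sample wells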); settings: exon1htt(103Q)mCFP cell line, aggregate imaging, at 2 µM; inhibition of aggregation: stronger effect = higher value; nuclei count: measured here: cell count, toxicity
[3] = inhibitors of E-selectin induction by TNFa, primary screen, imaging, HUVEC, immunofluorescence, MLSMR starter and 10KST1 sets (AID 487;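 active = visually confirmed hit in the image check and inhibition above 20%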;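 as to inhibition: signal is fraction of cell area covered by stained E-selectin grains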;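 as to nuclei count: 100% = median nuclei count of all wells on the same plate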); settings: HUVEC TNFalpha-induced E-selectin immunofluorescence imaging, at 2 µM; inhibition: stronger effect = higher value; nuclei count: measured here: cell number, toxicity
[4] = biological target: Voltage-gated potassium channel subunit beta-2 (Rattus norvegicus) (UniProt P62483); assay: KvBeta enzyme negative modulators, primary screen, biochemical, NADPH fluorescence (AID 622;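 active = fluorescence slope higher than the sample average by over 3 SD, cut at about -0.22 in these data, passing the limit was not always enough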;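 also: slope of raw intensity against log time taken from 70 to 1610 s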); settings: recombinant KvBeta, 4-cyanobenzaldehyde reduction, at 10 µM, stronger effect = higher value
[5] = biological target: Voltage-gated potassium channel subunit beta-2 (Rattus norvegicus) (UniProt P62483); assay: KvBeta positive modulators, primary screen, biochemical, NADPH fluorescence (AID 623;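 active = NADPH fluorescence slope more negative than the mean of all samples by about 3 SD, 99.7% confidence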;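 also: fluorescence intensity change per second fitted from 20 to 320 s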); settings: Recombinant KvBeta, NADPH fluorescence decrease slope, 10 min; at 10 µM; stronger effect = lower value
[6] = biological target: Muscarinic acetylcholine receptor M4 (Homo sapiens) (UniProt P08173); assay: compounds altering M4/GIRK thallium flux, either direction, primary screen, M4 allosteric agonist project, cell-based, HEK293 M4/GIRK, BTC-AM (AID 625;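 active = fluorescence slope after compound addition differing from the mean of all tested samples at 99.7% confidence, mostly higher but some lower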;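 also: thallium influx through GIRK channels coupled to M4 in HEK293 cells with BTC-AM dye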); settings: at 10 µM, actives lie on both sides
How it was run: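 System: HEK293 cells with M4 receptor and GIRK channels | Incubation: Cells overnight at 37 °C, BTC-AM loading 1 h, reads 2 min total | Technique: Kinetic BTC-AM fluorescence sampled at 1 Hz, 10 s pre-addition baseline | Measure: Post-addition slope, 15–24 s, of baseline-normalized fluorescence | Control set: Carbachol positive, DMSO negative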

[7] = inhibitors of Sendai virus-induced IRF3 signaling, primary screen, TLR/RLR signaling modifier project, cell-based, Sendai virus stimulus, luciferase, 10K MLSCN set (AID 602276;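 active = inhibition at or above 50% at 10 µM; inactive = inhibition below 50%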;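 also: firefly luciferase from ISG56 promoter only with Renilla not read in this screen; 0% = Sendai virus plus DMSO and 100% = medium plus DMSO without virus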); settings: HEK293 RL24 IRF3 luciferase reporter, at 10 µM, stronger effect = higher value
[8] = inhibitors of poly I:C-induced TLR3 signaling, primary screen, cell-based, poly I:C stimulus, luciferase, 10K MLSCN set (AID 602277); settings: HEK293-TLR3 RL24 IRF3 luciferase reporter, at 10 µM, stronger effect = higher value
[9] = biological target: Alpha-2C adrenergic receptor (Homo sapiens) (UniProt P18825); assay: modulators of alpha2C/GIRK thallium flux, primary screen, cell-based, HEK293 alpha2C/GIRK1/2 (AID 624;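 active = fluorescence slope after compound addition differing from the mean of all screened samples at 99.7% confidence, in either direction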;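 also: slope of fluorescence ratio to pre-addition baseline per second over 15 to 24 s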); settings: thallium flux BTC fluorescence, at 10 µM, actives lie on both sides
[10] = inhibitors of larval lipid processing in zebrafish, primary screen, whole organism, PED6 fluorescence, gall bladder and intestine (AID 686;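 active = a full or partial loss of lipid-probe fluorescence in the fish gall bladder, intestine or both, judged by eye; inactive = no fluorescence loss, or compound toxic to the fish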;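 also: larvae 5 to 7 days old with five fish per well; signal comes from phospholipase A2 cleavage of quenched PED6 carried via bile; overnight exposure to compound and PED6 before scoring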); settings: Zebrafish larvae PED6 lipid processing, fluorescence scoring; screened at 20 µM (by protocol)
How it was run: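 Test system – live zebrafish larvae aged 5-7 days, whole organism · Buffer or medium – E3 fish medium · Reagent – quenched phospholipase substrate PED6, 100 nM final, ingested by larvae · Doses – 20 µM single dose · Incubation – overnight compound and PED6 incubation · Technique – visual fluorescence microscopy scoring of gall bladder, gut · Read-out basis – visual per-well fluorescence inhibition score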

Chain of Voltage-gated potassium channel subunit beta-2 (Rattus norvegicus) (P62483 whole entry, looked up): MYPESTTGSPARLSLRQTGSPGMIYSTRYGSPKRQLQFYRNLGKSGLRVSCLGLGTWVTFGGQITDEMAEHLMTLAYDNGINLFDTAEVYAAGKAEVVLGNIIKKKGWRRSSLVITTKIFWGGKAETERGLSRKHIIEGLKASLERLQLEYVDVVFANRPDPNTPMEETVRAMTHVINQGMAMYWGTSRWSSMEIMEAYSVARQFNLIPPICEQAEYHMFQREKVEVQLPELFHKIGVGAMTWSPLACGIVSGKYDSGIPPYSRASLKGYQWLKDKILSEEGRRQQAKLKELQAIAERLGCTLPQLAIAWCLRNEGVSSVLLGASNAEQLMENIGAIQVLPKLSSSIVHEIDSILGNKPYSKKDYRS
Chain of Muscarinic acetylcholine receptor M4 (Homo sapiens) (P08173 whole entry, looked up): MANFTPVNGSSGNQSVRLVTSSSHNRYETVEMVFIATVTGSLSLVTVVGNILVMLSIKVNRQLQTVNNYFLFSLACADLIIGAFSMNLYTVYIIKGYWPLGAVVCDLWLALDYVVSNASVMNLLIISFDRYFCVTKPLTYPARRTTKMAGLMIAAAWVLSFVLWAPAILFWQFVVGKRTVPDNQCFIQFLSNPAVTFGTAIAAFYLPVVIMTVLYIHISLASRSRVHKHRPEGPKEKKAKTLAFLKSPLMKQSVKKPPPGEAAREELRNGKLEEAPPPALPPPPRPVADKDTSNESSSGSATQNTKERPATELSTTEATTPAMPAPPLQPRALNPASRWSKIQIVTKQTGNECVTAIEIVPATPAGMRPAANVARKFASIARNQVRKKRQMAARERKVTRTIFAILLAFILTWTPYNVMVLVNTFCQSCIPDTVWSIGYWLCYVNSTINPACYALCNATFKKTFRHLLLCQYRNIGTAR
Chain of Alpha-2C adrenergic receptor (Homo sapiens) (P18825 whole entry, looked up): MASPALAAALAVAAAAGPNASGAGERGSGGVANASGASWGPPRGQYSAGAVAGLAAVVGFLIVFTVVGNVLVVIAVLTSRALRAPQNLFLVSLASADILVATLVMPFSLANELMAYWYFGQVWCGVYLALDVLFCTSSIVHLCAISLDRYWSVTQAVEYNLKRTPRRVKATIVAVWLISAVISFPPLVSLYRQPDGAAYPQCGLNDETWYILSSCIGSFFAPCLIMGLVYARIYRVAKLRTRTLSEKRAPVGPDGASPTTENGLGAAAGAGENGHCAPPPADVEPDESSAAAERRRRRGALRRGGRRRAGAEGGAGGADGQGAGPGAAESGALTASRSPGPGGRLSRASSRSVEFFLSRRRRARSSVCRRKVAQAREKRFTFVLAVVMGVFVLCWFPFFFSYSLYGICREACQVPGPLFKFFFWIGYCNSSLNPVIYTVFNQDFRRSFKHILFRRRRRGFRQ

SMILES: CCN(C#N)c1nc(NC(C)C)nc(NC(C)C)n1
- cell count [1]: 354
- inhibition [1]: 3.3% (inactive)
- inhibition of aggregation [2]: 14.7% (inactive)
- nuclei count [2]: 100%
- inhibition [3]: -0.6% (inactive)
- nuclei count [3]: 82.6%
- fluorescence slope [4]: -0.316 (inactive)
- NADPH fluorescence slope [5]: -5.2e-05 (inactive)
- fluorescence slope [6]: 0.00491 (inactive)
- inhibition [7]: 0.243% (inactive)
- inhibition [8]: 9.55% (inactive)

SMILES: CCOC(=O)CSc1nc2sc(C)c(C)c2c(=O)[nH]1
- cell count [1]: 419
- inhibition [1]: 1.6% (inactive)
- inhibition of aggregation [2]: -20% (inactive)
- nuclei count [2]: 104%
- inhibition [3]: -75.6% (inactive)
- nuclei count [3]: 102%
- fluorescence slope [4]: -0.38 (inactive)
- NADPH fluorescence slope [5]: -5e-06 (inactive)
- slope [9]: 0.00685 (inactive)
- outcome [10]: inactive
- inhibition [7]: 8.58% (inactive)
- inhibition [8]: 9.53% (inactive)

SMILES: Cn1c(SCc2cccc3ccccc23)nnc1-c1ccco1
- cell count [1]: 574
- inhibition [1]: 1.6% (inactive)
- inhibition of aggregation [2]: 3.5% (inactive)
- nuclei count [2]: 101%
- inhibition [3]: -63% (inactive)
- nuclei count [3]: 103%
- fluorescence slope [4]: -0.545 (inactive)
- NADPH fluorescence slope [5]: 2.1e-05 (inactive)
- fluorescence slope [6]: 0.00593 (inactive)
- inhibition [7]: -8.19% (inactive)
- inhibition [8]: -65.7% (inactive)

SMILES: O=c1c2[nH]c3ccc(Cl)cc3c2ncn1Cc1ccccn1
- cell count [1]: 302
- inhibition [1]: -3.6% (inactive)
- inhibition of aggregation [2]: -30.4% (inactive)
- nuclei count [2]: 83.4%
- inhibition [3]: -31.6% (inactive)
- nuclei count [3]: 107%
- fluorescence slope [4]: -0.392 (inactive)
- NADPH fluorescence slope [5]: -4.3e-05 (inactive)
- slope [9]: 0.00522 (inactive)
- outcome [10]: inactive
- inhibition [7]: -2.53% (inactive)
- inhibition [8]: 5.03% (inactive)

SMILES: Cc1nc2cc(CO)ccc2n1C
- cell count [1]: 425
- inhibition [1]: 4.7% (inactive)
- inhibition of aggregation [2]: 1% (inactive)
- nuclei count [2]: 92.7%
- inhibition [3]: -12.6% (inactive)
- nuclei count [3]: 108%
- fluorescence slope [4]: -0.589 (inactive)
- NADPH fluorescence slope [5]: -3.5e-05 (inactive)
- fluorescence slope [6]: 0.00622 (inactive)
- inhibition [7]: 2.69% (inactive)
- inhibition [8]: 14.4% (inactive)

SMILES: CC(C)(C)OC(=O)NC(CCNC=C1C(=O)OC(C)(C)OC1=O)C(=O)O (centres undefined)
- cell count [1]: 255
- inhibition [1]: 7.2% (inactive)
- inhibition of aggregation [2]: 12.3% (inactive)
- nuclei count [2]: 106%
- inhibition [3]: -87% (inactive)
- nuclei count [3]: 103%
- fluorescence slope [4]: -0.299 (inactive)
- NADPH fluorescence slope [5]: -5.2e-05 (inactive)
- fluorescence slope [6]: 0.00613 (inactive)
- inhibition [7]: 5.28% (inactive)
- inhibition [8]: 0.81% (inactive)

SMILES: COCCNC(=O)C(c1ccc(C)o1)N(Cc1cccs1)C(=O)c1snc(C(N)=O)c1N (centres undefined)
- cell count [1]: 387
- inhibition [1]: 3.5% (inactive)
- inhibition of aggregation [2]: 6.6% (inactive)
- nuclei count [2]: 96.3%
- inhibition [3]: -93.7% (inactive)
- nuclei count [3]: 117%
- fluorescence slope [4]: -0.379 (inactive)
- NADPH fluorescence slope [5]: -4.3e-05 (inactive)
- slope [9]: 0.00484 (inactive)
- outcome [10]: inactive
- inhibition [7]: -13.8% (inactive)
- inhibition [8]: -11.9% (inactive)

SMILES: O=C(CCN1CCOCC1)Nc1cccc(Br)c1
- cell count [1]: 354
- inhibition [1]: -5.1% (inactive)
- inhibition of aggregation [2]: -9.3% (inactive)
- nuclei count [2]: 134%
- inhibition [3]: -70.3% (inactive)
- nuclei count [3]: 125%
- fluorescence slope [4]: -0.409 (inactive)
- NADPH fluorescence slope [5]: 9.1e-05 (inactive)
- fluorescence slope [6]: 0.00691 (inactive)
- inhibition [7]: 16.1% (inactive)
- inhibition [8]: 15.9% (inactive)

SMILES: COc1ccccc1CN1C(=O)CCC1(C)C(=O)NC1CCCCCC1 (centres undefined)
- cell count [1]: 452
- inhibition [1]: 5.3% (inactive)
- inhibition of aggregation [2]: 14.8% (inactive)
- nuclei count [2]: 63.8%
- inhibition [3]: -184% (inactive)
- nuclei count [3]: 115%
- fluorescence slope [4]: -0.44 (inactive)
- NADPH fluorescence slope [5]: 0.000132 (inactive)
- fluorescence slope [6]: 0.00525 (inactive)
- inhibition [7]: 0.126% (inactive)
- inhibition [8]: 9.28% (inactive)

SMILES: Cc1oc2c(CN3CCCC3)c(O)ccc2c(=O)c1-c1ccccc1
- cell count [1]: 243
- inhibition [1]: 3.8% (inactive)
- inhibition of aggregation [2]: 6.5% (inactive)
- nuclei count [2]: 96.3%
- inhibition [3]: -46% (inactive)
- nuclei count [3]: 97.7%
- fluorescence slope [4]: -0.0276 (active)
- NADPH fluorescence slope [5]: 8.9e-06 (inactive)
- fluorescence slope [6]: 0.00581 (inactive)
- inhibition [7]: 14% (inactive)
- inhibition [8]: 24.5% (inactive)

SMILES: Cc1nc(Nc2nc(=O)c3ccccc3n2C)nc2c(C)cccc12
- cell count [1]: 594
- inhibition [1]: 5.2% (inactive)
- inhibition of aggregation [2]: -282% (inactive)
- nuclei count [2]: 73.9%
- inhibition [3]: -112% (inactive)
- nuclei count [3]: 156%
- fluorescence slope [4]: -0.348 (inactive)
- NADPH fluorescence slope [5]: -5e-06 (inactive)
- fluorescence slope [6]: 0.00486 (inactive)
- inhibition [7]: 14.6% (inactive)
- inhibition [8]: 22.9% (inactive)
